Test results reported in ChEMBL document CHEMBL1135468 (J Med Chem, 2002).
pKi: −log10 of the molar value. *1 amine or outer side, *2 acyl side, *3 side chain or, on linkers, in order; H or OH if unused. Where a SMILES comes first, the peptide text is derived from it. Bridges are numbered along the chain shown (N, C = ends). [ ]: non-standard residue; d: D form. The star is where a group is joined. 6FAM = O=C1OC2(c3ccc(O)cc3Oc3cc(O)ccc32)c2cc(C(=O)*)ccc21; X4 = O=C(CC1(S[*:2])CCCCC1)[*:1]; X1 = O=C([C@@H](O)CS[*:2])[*:1]; Orn = NCCC[C@H](N)C(=O)O; Mpa = O=C(O)CCS

Experiments:
[1] = target: T1, Oxytocin receptor (Homo sapiens, UniProt P30559); assay: Binding affinity for human oxytocin receptor
T1 sequence (P30559 whole entry): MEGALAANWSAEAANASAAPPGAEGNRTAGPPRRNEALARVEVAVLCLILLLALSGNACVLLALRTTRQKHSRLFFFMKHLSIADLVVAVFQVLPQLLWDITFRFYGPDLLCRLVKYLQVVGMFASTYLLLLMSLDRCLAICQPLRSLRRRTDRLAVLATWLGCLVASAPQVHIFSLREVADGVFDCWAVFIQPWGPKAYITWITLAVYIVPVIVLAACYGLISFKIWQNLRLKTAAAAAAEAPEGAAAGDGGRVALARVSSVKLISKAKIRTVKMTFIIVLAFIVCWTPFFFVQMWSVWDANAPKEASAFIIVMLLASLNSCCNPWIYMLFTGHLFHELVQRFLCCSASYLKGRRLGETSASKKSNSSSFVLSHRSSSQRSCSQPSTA

[2] = target: Vasopressin V1a receptor (Homo sapiens, UniProt P37288); assay: Binding affinity for human Vasopressin V1a receptor
Chain of Vasopressin V1a receptor (P37288 whole entry): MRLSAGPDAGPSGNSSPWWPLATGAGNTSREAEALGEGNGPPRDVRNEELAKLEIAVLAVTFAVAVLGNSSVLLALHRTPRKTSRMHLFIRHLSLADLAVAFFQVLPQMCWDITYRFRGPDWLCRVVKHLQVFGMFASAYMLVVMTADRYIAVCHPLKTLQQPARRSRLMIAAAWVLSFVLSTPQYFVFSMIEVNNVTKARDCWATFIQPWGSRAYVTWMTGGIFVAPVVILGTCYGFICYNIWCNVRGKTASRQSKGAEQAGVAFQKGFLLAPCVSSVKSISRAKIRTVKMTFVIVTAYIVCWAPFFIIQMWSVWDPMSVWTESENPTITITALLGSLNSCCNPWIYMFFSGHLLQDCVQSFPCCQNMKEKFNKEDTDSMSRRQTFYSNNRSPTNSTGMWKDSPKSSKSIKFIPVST

[3] = target: T2, Vasopressin V1b receptor (Homo sapiens, UniProt P47901); assay: Binding affinity towards human Vasopressin V1b receptor
T2 sequence (P47901 whole entry): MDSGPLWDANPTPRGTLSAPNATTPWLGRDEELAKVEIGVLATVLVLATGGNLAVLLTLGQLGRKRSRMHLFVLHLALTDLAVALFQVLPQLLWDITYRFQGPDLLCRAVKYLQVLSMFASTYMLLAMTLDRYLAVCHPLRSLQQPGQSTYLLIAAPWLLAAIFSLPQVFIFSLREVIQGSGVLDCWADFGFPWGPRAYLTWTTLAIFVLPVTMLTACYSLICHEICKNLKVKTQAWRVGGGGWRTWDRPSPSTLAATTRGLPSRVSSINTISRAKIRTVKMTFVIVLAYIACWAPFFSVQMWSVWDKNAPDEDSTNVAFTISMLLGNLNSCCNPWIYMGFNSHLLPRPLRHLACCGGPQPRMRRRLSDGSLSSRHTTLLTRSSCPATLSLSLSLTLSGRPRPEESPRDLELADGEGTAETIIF
Procedure, shortened: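 Competition binding on membranes from CHO cells stably expressing one human receptor, butyrate-treated (5 mM, overnight). Radioligands: OT, 200-250 pM [125I]OTA or 120-180 pM [125I]HO-LVA; V1a, 40-60 pM [125I]HO-LVA; V1b, 1-3 nM [3H]AVP. Competitor 1 pM-1 µM; nonspecific with 1 µM unlabeled ligand; 1 h, 30 °C. Ki by nonlinear least-squares, ≥3 experiments in triplicate.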

[4] = target: Vasopressin V2 receptor (Homo sapiens, UniProt P30518); assay: Binding affinity towards human Vasopressin V2 receptor
Chain of Vasopressin V2 receptor (P30518 whole entry): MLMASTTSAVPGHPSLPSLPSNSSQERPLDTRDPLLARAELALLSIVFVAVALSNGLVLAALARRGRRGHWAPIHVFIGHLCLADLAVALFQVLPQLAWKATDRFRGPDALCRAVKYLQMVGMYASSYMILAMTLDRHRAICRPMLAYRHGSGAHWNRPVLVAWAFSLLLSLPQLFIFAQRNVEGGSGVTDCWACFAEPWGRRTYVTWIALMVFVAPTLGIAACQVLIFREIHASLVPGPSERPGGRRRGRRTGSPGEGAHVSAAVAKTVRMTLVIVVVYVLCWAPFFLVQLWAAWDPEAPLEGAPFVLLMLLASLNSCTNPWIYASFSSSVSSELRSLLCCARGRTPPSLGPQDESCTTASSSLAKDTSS
Procedure, shortened: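 Human V2 receptor stably expressed in CHO cells, butyrate-treated (5 mM, overnight); membranes at 5-10 µg protein/assay competed against 1-3 nM [3H]AVP. Fluorescent ligand ranged 1 pM-1 µM; nonspecific binding defined with 1 µM unlabeled ligand. Incubation 1 h at 30 °C. Ki from nonlinear least-squares fit of two independent experiments, each run in triplicate.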

Row | SMILES | pKi [1] | pKi [2] | pKi [3] | pKi [4]
1 | CC[C@H](C)[C@@H]1NC(=O)[C@@H](Cc2ccc(O)cc2)NC(=O)CC2(CCCCC2)SSC[C@@H](C(=O)N2CCC[C@H]2C(=O)N[C@@H](CCCNC(=O)c2ccc3c(c2)C2(OC3=O)c3ccc(O)cc3Oc3cc(O)ccc32)C(=O)O)NC(=O)[C@H](CC(N)=O)NC(=O)[C@H]([C@@H](C)O)NC1=O | 6.90 | 6.18 | < 6.00 | < 5.00
2 | CC[C@H](C)[C@@H]1NC(=O)[C@H](Cc2ccc(O)cc2)NC(=O)CCSSC[C@@H](C(=O)N2CCC[C@H]2C(=O)N[C@@H](CCCNC(=O)c2ccc3c(c2)C2(OC3=O)c3ccc(O)cc3Oc3cc(O)ccc32)C(=O)NCC(N)=O)NC(=O)[C@H](CC(N)=O)NC(=O)[C@H](CCC(N)=O)NC1=O ([Mpa]YIQNCP[Orn](6FAM)G-NH2; disulfide 1-6) | 9.60 | 6.97 | 6.41 | < 5.00
3 | CC[C@H](C)[C@@H]1NC(=O)[C@H](Cc2ccc(O)cc2)NC(=O)CCSSC[C@@H](C(=O)N2CCC[C@H]2C(=O)N[C@@H](CCCCNC(=O)c2ccc3c(c2)C2(OC3=O)c3ccc(O)cc3Oc3cc(O)ccc32)C(=O)NCC(N)=O)NC(=O)[C@H](CC(N)=O)NC(=O)[C@H](CCC(N)=O)NC1=O ([Mpa]YIQNCPK(6FAM)G-NH2; disulfide 1-6) | 9.54 | 7.24 | 6.91 | < 5.00
4 | CC[C@H](C)[C@@H]1NC(=O)[C@H](Cc2ccc(O)cc2)NC(=O)[C@@H](O)CSSC[C@@H](C(=O)N2CCC[C@H]2C(=O)N[C@@H](CCCCNC(=O)c2ccc3c(c2)C2(OC3=O)c3ccc(O)cc3Oc3cc(O)ccc32)C(=O)NCC(N)=O)NC(=O)[C@H](CC(N)=O)NC(=O)[C@H](CCC(N)=O)NC1=O (YIQNCPK(6FAM)G-NH2; linker N-5 via X1) | 9.47 | 7.86 | 7.18 | –
5 | CC[C@H](C)[C@@H]1NC(=O)[C@H](Cc2ccc(O)cc2)NC(=O)[C@@H](O)CSSC[C@@H](C(=O)N2CCC[C@H]2C(=O)N[C@@H](CCCNC(=O)c2ccc3c(c2)C2(OC3=O)c3ccc(O)cc3Oc3cc(O)ccc32)C(=O)NCC(N)=O)NC(=O)[C@H](CC(N)=O)NC(=O)[C@H](CCC(N)=O)NC1=O (YIQNCP[Orn](6FAM)G-NH2; linker N-5 via X1) | 9.74 | 7.91 | 6.90 | –
6 | CC[C@H](C)[C@@H]1NC(=O)[C@H](Cc2ccc(OC)cc2)NC(=O)CC2(CCCCC2)SSC[C@@H](C(=O)N2CCC[C@H]2C(=O)N[C@@H](CCCN)C(=O)N[C@@H](Cc2ccc(O)cc2)C(N)=O)NC(=O)[C@H](CC(N)=O)NC(=O)[C@H]([C@@H](C)O)NC1=O (Y(Me)ITNCP[Orn]Y-NH2; linker N-5 via X4) | 9.68 | 8.41 | < 5.00 | 6.03
